Measured values of several laboratories.
SIGMAR1: Sigma non-opioid intracellular receptor 1 (SIGMAR1, Homo sapiens, UniProt Q99720)
Nectin-4: Nectin-4 (Homo sapiens, UniProt Q96NY8)
PFF0160c: Dihydroorotate dehydrogenase (quinone), mitochondrial (PFF0160c, Plasmodium falciparum, UniProt Q08210)
Oprm1: Mu-type opioid receptor (Oprm1, Mus musculus, UniProt P42866)

For `COc1cc2nc(N3CCCN(C)CC3)nc(NC3CCN(Cc4ccccc4)CC3)c2cc1OC`, the Ki was greater than 10000 nM (SIGMAR1; ligand displacement, radioligand).
For `CCCC[C@@H]1NC(=O)[C@H](Cc2ccc(O)cc2)NC(=O)[C@@H]2CCCN2C(=O)[C@H](CC(=O)O)NC(=O)[C@H](C)NC(=O)[C@H](Cc2ccccc2)NC(=O)[C@@H]2CSCCC(=O)N3CN(CN(C3)C(=O)CCSC[C@@H](C(=O)N[C@@H](C)C(N)=O)NC1=O)C(=O)CCSC[C@H](NC(C)=O)C(=O)N[C@@H](CC(C)(C)C)C(=O)N1CCC[C@H]1C(=O)N[C@@H](CCC(=O)O)C(=O)N[C@H](CCCCNC(=O)CCc1cn(CCOCCOCCOCCOCCOCCC(=O)NCCCC[C@H]3NC(=O)[C@H](Cc4cccc5ccccc45)NC(=O)[C@@H]4CCCN4C(=O)[C@@H](NC(C)=O)CSCCC(=O)N4CN5CN(C4)C(=O)CCSC[C@H](NC3=O)C(=O)N[C@@H](CCSC)C(=O)N[C@@H](CCCCNC(=N)N)C(=O)N[C@@H](CCC(=O)O)C(=O)N[C@@H](Cc3c[nH]c4ccccc34)C(=O)N[C@@H](CO)C(=O)N[C@@H]([C@@H](C)O)C(=O)N3CCC[C@H]3C(=O)N3C[C@H](O)C[C@H]3C(=O)N[C@@H](Cc3c[nH]c4ccccc34)C(=O)N[C@H](C(N)=O)CSCCC5=O)nn1)C(=O)N1CCC[C@H]1C(=O)N[C@@H](Cc1ccc(O)cc1)C(=O)N2`, the Kd was 1.8 nM (Nectin-4; binding, SPR).
For `Cc1noc(-c2cccs2)c1C(=O)NCCc1cccc(Cl)c1`, the IC50 was 689 nM (PFF0160c; enzyme activity, inhibitor, absorbance).
`O=C(N[C@H]1C=C[C@@]2(O)[C@H]3Cc4ccc(O)c5c4[C@@]2(CCN3CC2CC2)[C@H]1O5)c1c[nH]c2cnccc12` gave a Ki of 1.16 nM (Oprm1; ligand displacement, radioligand).
With `CCCC[C@@H]1NC(=O)[C@H](Cc2ccc(O)cc2)NC(=O)[C@@H]2CCCN2C(=O)[C@H](CC(=O)O)NC(=O)[C@H](C)NC(=O)[C@H](Cc2ccccc2)NC(=O)[C@@H]2CSCCC(=O)N3CN(CN(C3)C(=O)CCSC[C@@H](C(=O)N[C@@H](CNC(=O)CCc3cn(CCOCCOCCOCCOCCOCCOCCOCCOCCOCCOCCOCCOCCOCCOCCOCCOCCOCCOCCOCCOCCOCCOCCOCCNC(=O)N[C@H]4CSCCC(=O)N5CN6CN(C5)C(=O)CCSC[C@H](NC(=O)[C@@H](CC(=O)O)NC(=O)[C@H](Cc5cccc7ccccc57)NC(=O)[C@@H]5CCCN5C4=O)C(=O)N[C@@H](CCSC)C(=O)N[C@@H](CCCCNC(=N)N)C(=O)N[C@@H](CC(=O)O)C(=O)N[C@@H](Cc4c[nH]c5ccccc45)C(=O)N[C@@H](CO)C(=O)N[C@@H]([C@@H](C)O)C(=O)N4CCC[C@H]4C(=O)N4C[C@H](O)C[C@H]4C(=O)N[C@@H](Cc4c[nH]c5ccccc45)C(=O)N[C@H](C(N)=O)CSCCC6=O)nn3)C(N)=O)NC1=O)C(=O)CCSC[C@H](NC(=O)[C@H](C)NC(C)=O)C(=O)N[C@@H]([C@@H](C)CC)C(=O)N[C@@H](CCC(=O)O)C(=O)N[C@@H](CCC(=O)O)C(=O)NCC(=O)N[C@@H](CCC(N)=O)C(=O)N[C@@H](Cc1ccc(O)cc1)C(=O)N2` the Kd was 1.8 nM (Nectin-4; binding, SPR).
`O=C(N[C@@H]1C=C[C@@]2(O)[C@H]3Cc4ccc(O)c5c4[C@@]2(CCN3CC2CC2)[C@H]1O5)c1c[nH]c2ccncc12` has a Ki of 0.94 nM (Oprm1; ligand displacement, radioligand).
For `COc1ccc(CN2CCN(Cc3ccccc3)CC2)cc1`, the Ki was 13.8 nM (SIGMAR1; ligand displacement, radioligand).
With `CCn1c(-c2ccccc2)cc2nnc3ccccc3c21` the IC50 was 458 nM (PFF0160c; enzyme activity, inhibitor, absorbance).
The Ki of `O=C(N[C@@H]1C=C[C@@]2(O)[C@H]3Cc4ccc(O)c5c4[C@@]2(CCN3CC2CC2)[C@H]1O5)c1c[nH]c2ncccc12` is reported as 0.28 nM (Oprm1; ligand displacement, radioligand).
With `CCn1cc(C(=O)NC2CCNCC2)n(Cc2ccccc2)c1=O` the IC50 was 8940 nM (Dihydroorotate dehydrogenase (quinone), mitochondrial (PFF0160c, Plasmodium falciparum, UniProt Q08210, E182D); enzyme activity, inhibitor, absorbance).
The Kd of `CCCC[C@@H]1NC(=O)[C@H](Cc2ccc(O)cc2)NC(=O)[C@@H]2CCCN2C(=O)[C@H](CC(=O)O)NC(=O)[C@H](C)NC(=O)[C@H](Cc2ccccc2)NC(=O)[C@@H]2CSCCC(=O)N3CN(CN(C3)C(=O)CCSC[C@@H](C(=O)N[C@@H](C)C(N)=O)NC1=O)C(=O)CCSC[C@H](NC(C)=O)C(=O)N[C@@H](CC(C)(C)C)C(=O)N1CCC[C@H]1C(=O)N[C@@H](CCC(=O)O)C(=O)N[C@H](CCCCNC(=O)CCc1cn(CCOCCOCCOCCOCCOCCC(=O)NCCCC[C@H]3NC(=O)[C@H](Cc4cccc5ccccc45)NC(=O)[C@@H]4CCCN4C(=O)[C@@H](NC(C)=O)CSCCC(=O)N4CN5CN(C4)C(=O)CCSC[C@H](NC3=O)C(=O)N[C@@H](CCSC)C(=O)N[C@@H](CCCCNC(=N)N)C(=O)N[C@@H](CC(=O)O)C(=O)N[C@@H](Cc3c[nH]c4ccccc34)C(=O)N[C@@H](CO)C(=O)N[C@@H]([C@@H](C)O)C(=O)N3CCC[C@H]3C(=O)N3C[C@H](O)C[C@H]3C(=O)N[C@@H](Cc3c[nH]c4ccccc34)C(=O)N[C@H](C(N)=O)CSCCC5=O)nn1)C(=O)N1CCC[C@H]1C(=O)N[C@@H](Cc1ccc(O)cc1)C(=O)N2` is reported as 1.3 nM (Nectin-4; binding, SPR).
